Assay results: ChEMBL document CHEMBL5247575 (J Med Chem, 2018)

Experiments:
Pseudomonas aeruginosa [1] = assay: Synergistic antibacterial activity against Pseudomonas aeruginosa 776 assessed as cefepime MIC at 4 ug/ml by broth microdilution method; format: functional; conditions: dose 4 µg/ml
Acinetobacter baumannii [2] = assay: Synergistic antibacterial activity against Acinetobacter baumannii PR323 producing OXA-24/40 assessed as meropenem MIC at 4 ug/ml by broth microdilution method; format: functional; conditions: dose 4 µg/ml
Klebsiella pneumoniae [3] = assay: Synergistic antibacterial activity against Klebsiella pneumoniae 972/1910 producing KPC-3 assessed as meropenem MIC at 8 ug/ml by broth microdilution method; format: functional; conditions: dose 8 µg/ml
Klebsiella pneumoniae [4] = assay: Synergistic antibacterial activity against Klebsiella pneumoniae 972/1910 producing KPC-3 assessed as cefepime MIC at 4 ug/ml by broth microdilution method; format: functional; conditions: dose 4 µg/ml
Pseudomonas aeruginosa [5] = assay: Synergistic antibacterial activity against Pseudomonas aeruginosa 839 assessed as meropenem MIC at 8 ug/ml by broth microdilution method; format: functional; conditions: dose 8 µg/ml
Klebsiella pneumoniae [6] = assay: Synergistic antibacterial activity against Klebsiella pneumoniae 660/1568 producing KPC-3 assessed as cefepime MIC at 8 ug/ml by broth microdilution method; format: functional; conditions: dose 8 µg/ml
How it was run: (§1)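 Broth microdilution per CLSI guidelines, using custom frozen panels. […] Each partner drug was also tested alone. MICs were run in triplicate and the modal value is reported.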

Acinetobacter baumannii [7] = assay: Synergistic antibacterial activity against Acinetobacter baumannii PR363 producing OXA-23 assessed as meropenem MIC at 8 ug/ml by broth microdilution method; format: functional; conditions: dose 8 µg/ml
Klebsiella pneumoniae [8] = assay: Synergistic antibacterial activity against Klebsiella pneumoniae 729/1679 producing KPC-3 assessed as cefepime MIC at 4 ug/ml by broth microdilution method; format: functional; conditions: dose 4 µg/ml; how it was run: as §1
Acinetobacter baumannii [9] = assay: Synergistic antibacterial activity against ADC deleted Acinetobacter baumannii assessed as cefepime MIC at 8 ug/ml by broth microdilution method; format: functional; conditions: dose 8 µg/ml
Pseudomonas aeruginosa [10] = assay: Synergistic antibacterial activity against Pseudomonas aeruginosa CL232 assessed as meropenem MIC at 4 ug/ml by broth microdilution method; format: functional; conditions: dose 4 µg/ml
Klebsiella pneumoniae [11] = assay: Synergistic antibacterial activity against Klebsiella pneumoniae 1354/2241 producing KPC-3 assessed as cefepime MIC at 4 ug/ml by broth microdilution method; format: functional; conditions: dose 4 µg/ml; how it was run: as §1
Acinetobacter baumannii [12] = assay: Synergistic antibacterial activity against Acinetobacter baumannii PR476 producing OXA-24/40 assessed as meropenem MIC at 4 ug/ml by broth microdilution method; format: functional; conditions: dose 4 µg/ml
Escherichia coli [13] = assay: Synergistic antibacterial activity against Escherichia coli DH10B transfected with pBC SK (-) PDC-3 assessed as cefepime MIC at 4 ug/ml by broth microdilution method; format: functional; conditions: dose 4 µg/ml; how it was run: as §1
Pseudomonas aeruginosa [14] = assay: Synergistic antibacterial activity against Pseudomonas aeruginosa CL232 assessed as cefepime MIC at 8 ug/ml by broth microdilution method; format: functional; conditions: dose 8 µg/ml
Klebsiella pneumoniae [15] = assay: Synergistic antibacterial activity against Klebsiella pneumoniae 901/1860 producing KPC-3 assessed as cefepime MIC at 8 ug/ml by broth microdilution method; format: functional; conditions: dose 8 µg/ml
Klebsiella pneumoniae [16] = assay: Synergistic antibacterial activity against Klebsiella pneumoniae 977/1916 producing KPC-3 assessed as cefepime MIC at 4 ug/ml by broth microdilution method; format: functional; conditions: dose 4 µg/ml
Klebsiella pneumoniae [17] = assay: Synergistic antibacterial activity against Klebsiella pneumoniae 1315/2198 producing KPC-3 assessed as cefepime MIC at 4 ug/ml by broth microdilution method; format: functional; conditions: dose 4 µg/ml; how it was run: as §1
Klebsiella pneumoniae [18] = assay: Synergistic antibacterial activity against Klebsiella pneumoniae 1108/1989 producing KPC-3 assessed as meropenem MIC at 8 ug/ml by broth microdilution method; format: functional; conditions: dose 8 µg/ml; how it was run: as §1
Klebsiella pneumoniae [19] = assay: Synergistic antibacterial activity against Klebsiella pneumoniae CAV 1543 producing OXA-48 assessed as meropenem MIC at 4 ug/ml by broth microdilution method; format: functional; conditions: dose 4 µg/ml
Klebsiella pneumoniae [20] = assay: Synergistic antibacterial activity against Klebsiella pneumoniae 1398/2291 producing KPC-3 assessed as cefepime MIC at 4 ug/ml by broth microdilution method; format: functional; conditions: dose 4 µg/ml; how it was run: as §1
Escherichia coli [21] = assay: Synergistic antibacterial activity against Escherichia coli DH10B transfected with pBC SK (-) KPC-2 assessed as cefepime MIC at 4 ug/ml by broth microdilution method; format: functional; conditions: dose 4 µg/ml
Klebsiella pneumoniae [22] = assay: Synergistic antibacterial activity against Klebsiella pneumoniae 1084/1957 producing KPC-3 assessed as meropenem MIC at 8 ug/ml by broth microdilution method; format: functional; conditions: dose 8 µg/ml; how it was run: as §1
Escherichia coli [23] = assay: Synergistic antibacterial activity against Escherichia coli DH10B transfected with pBC SK (-) PDC-3 assessed as meropenem MIC at 8 ug/ml by broth microdilution method; format: functional; conditions: dose 8 µg/ml; how it was run: as §1
Klebsiella pneumoniae [24] = assay: Synergistic antibacterial activity against Klebsiella pneumoniae 761/1723 producing KPC-3 assessed as cefepime MIC at 8 ug/ml by broth microdilution method; format: functional; conditions: dose 8 µg/ml; how it was run: as §1
Acinetobacter baumannii [25] = assay: Synergistic antibacterial activity against ADC deleted Acinetobacter baumannii transfected with pWH1266 OXA-23 assessed as cefepime MIC at 4 ug/ml by broth microdilution method; format: functional; conditions: dose 4 µg/ml
Pseudomonas aeruginosa [26] = assay: Synergistic antibacterial activity against Pseudomonas aeruginosa CL232 assessed as meropenem MIC at 8 ug/ml by broth microdilution method; format: functional; conditions: dose 8 µg/ml
Klebsiella pneumoniae [27] = assay: Synergistic antibacterial activity against Klebsiella pneumoniae 935/1884 producing KPC-3 assessed as meropenem MIC at 8 ug/ml by broth microdilution method; format: functional; conditions: dose 8 µg/ml
Bacteria [28] = assay: Inhibition of bacteria ADC-7 assessed as half life using nitrocefin as substrate
Acinetobacter baumannii [29] = assay: Synergistic antibacterial activity against Acinetobacter baumannii PR420 producing OXA-23/24/40 assessed as meropenem MIC at 8 ug/ml by broth microdilution method; format: functional; conditions: dose 8 µg/ml
Klebsiella pneumoniae [30] = assay: Synergistic antibacterial activity against Klebsiella pneumoniae 977/1916 producing KPC-3 assessed as meropenem MIC at 8 ug/ml by broth microdilution method; format: functional; conditions: dose 8 µg/ml
Acinetobacter baumannii [31] = assay: Synergistic antibacterial activity against Acinetobacter baumannii PR381 producing OXA-24/40 assessed as meropenem MIC at 4 ug/ml by broth microdilution method; format: functional; conditions: dose 4 µg/ml
Acinetobacter baumannii [32] = assay: Synergistic antibacterial activity against Acinetobacter baumannii PR476 producing OXA-24/40 assessed as meropenem MIC at 8 ug/ml by broth microdilution method; format: functional; conditions: dose 8 µg/ml
Klebsiella pneumoniae [33] = assay: Synergistic antibacterial activity against Klebsiella pneumoniae CAV 1636 producing OXA-181 assessed as meropenem MIC at 4 ug/ml by broth microdilution method; format: functional; conditions: dose 4 µg/ml
Klebsiella pneumoniae [34] = assay: Synergistic antibacterial activity against Klebsiella pneumoniae 440/1360 producing KPC-2 assessed as cefepime MIC at 4 ug/ml by broth microdilution method; format: functional; conditions: dose 4 µg/ml; how it was run: as §1
Bacteria [35] = assay: Inhibition of bacteria PDC-3 assessed as half life using nitrocefin as substrate
Pseudomonas aeruginosa [36] = assay: Synergistic antibacterial activity against Pseudomonas aeruginosa 776 assessed as meropenem MIC at 8 ug/ml by broth microdilution method; format: functional; conditions: dose 8 µg/ml
Acinetobacter baumannii [37] = assay: Synergistic antibacterial activity against ADC deleted Acinetobacter baumannii transfected with pWH1266 OXA-23 assessed as meropenem MIC at 4 ug/ml by broth microdilution method; format: functional; conditions: dose 4 µg/ml
Pseudomonas aeruginosa [38] = assay: Synergistic antibacterial activity against Pseudomonas aeruginosa 715 assessed as meropenem MIC at 4 ug/ml by broth microdilution method; format: functional; conditions: dose 4 µg/ml
Escherichia coli [39] = assay: Antibacterial activity against Escherichia coli DH10B transfected with pBC SK (-) PDC-3 by broth microdilution method; format: functional
Pseudomonas aeruginosa [40] = assay: Synergistic antibacterial activity against Pseudomonas aeruginosa 795 assessed as meropenem MIC at 4 ug/ml by broth microdilution method; format: functional; conditions: dose 4 µg/ml
Pseudomonas aeruginosa [41] = assay: Antibacterial activity against Pseudomonas aeruginosa CL232 by broth microdilution method; format: functional

SMILES | MIC (Acinetobacter baumannii [2]) [µg/mL] | MIC (Klebsiella pneumoniae [4]) [µg/mL] | MIC (Klebsiella pneumoniae [8]) [µg/mL] | MIC (Pseudomonas aeruginosa [10]) [µg/mL] | MIC (Klebsiella pneumoniae [11]) [µg/mL] | MIC (Acinetobacter baumannii [12]) [µg/mL] | MIC (Escherichia coli [13]) [µg/mL] | MIC (Klebsiella pneumoniae [16]) [µg/mL] | MIC (Klebsiella pneumoniae [17]) [µg/mL] | MIC (Klebsiella pneumoniae [19]) [µg/mL] | MIC (Klebsiella pneumoniae [20]) [µg/mL] | MIC (Escherichia coli [21]) [µg/mL] | T1/2 (Bacteria [28]) [min] | MIC (Acinetobacter baumannii [31]) [µg/mL] | MIC (Klebsiella pneumoniae [33]) [µg/mL] | MIC (Klebsiella pneumoniae [34]) [µg/mL] | T1/2 (Bacteria [35]) [min] | also measured
O=C(NNC(=O)[C@@H]1CC[C@@H]2CN1C(=O)N2OS(=O)(=O)O)[C@@H]1CCNC1 | > 16 | ≤ 0.12 | ≤ 0.12 | > 16 | ≤ 0.12 | 0.25 | ≤ 0.12 | ≤ 0.12 | ≤ 0.12 | ≤ 0.12 | ≤ 0.12 | ≤ 0.12 | 13 | > 16 | ≤ 0.12 | ≤ 0.12 | 2.9 | MIC (Pseudomonas aeruginosa [1]): 16 µg/mL; MIC (Klebsiella pneumoniae [3]): ≤ 0.12 µg/mL; MIC (Pseudomonas aeruginosa [5]): ≤ 0.12 µg/mL; MIC (Klebsiella pneumoniae [6]): ≤ 0.12 µg/mL; MIC (Acinetobacter baumannii [7]): > 16 µg/mL; MIC (Acinetobacter baumannii [9]): 0.5 µg/mL; MIC (Pseudomonas aeruginosa [14]): 4 µg/mL; MIC (Klebsiella pneumoniae [15]): ≤ 0.12 µg/mL; MIC (Klebsiella pneumoniae [18]): ≤ 0.12 µg/mL; MIC (Klebsiella pneumoniae [22]): ≤ 0.12 µg/mL; MIC (Escherichia coli [23]): ≤ 0.12 µg/mL; MIC (Klebsiella pneumoniae [24]): ≤ 0.12 µg/mL; MIC (Acinetobacter baumannii [25]): 16 µg/mL; MIC (Pseudomonas aeruginosa [26]): 16 µg/mL; MIC (Klebsiella pneumoniae [27]): ≤ 0.12 µg/mL; MIC (Acinetobacter baumannii [29]): > 16 µg/mL; MIC (Klebsiella pneumoniae [30]): ≤ 0.12 µg/mL; MIC (Acinetobacter baumannii [32]): 0.25 µg/mL; MIC (Pseudomonas aeruginosa [36]): 16 µg/mL
NC(=O)[C@@H]1CC[C@@H]2CN1C(=O)N2OS(=O)(=O)[O-].[Na+] [AVIBACTAM SODIUM] | > 16 | ≤ 0.12 | 0.25 | > 16 | ≤ 0.12 | 0.25 | ≤ 0.12 | ≤ 0.12 | ≤ 0.12 | ≤ 0.12 | ≤ 0.12 | ≤ 0.12 | 33 | > 16 | 1 | ≤ 0.12 | 14.4 | MIC (Acinetobacter baumannii [37]): > 16 µg/mL; MIC (Pseudomonas aeruginosa [38]): 16 µg/mL; MIC (Escherichia coli [39]): > 16 µg/mL; MIC (Pseudomonas aeruginosa [40]): 16 µg/mL; MIC (Pseudomonas aeruginosa [41]): > 16 µg/mL
